Experimental findings from ChEMBL document CHEMBL2057196, “Discovery of a novel class of potent human deoxyuridine triphosphatase inhibitors remarkably enhancing the antitumor activity of thymidylate synthase inhibitors” (J Med Chem, 2012) are described below.

Molecules are shown by their SMILES. pEC50, pIC50, pKi: −log10 of the molar value.

Data set [1] in a line: Inhibition of Escherichia coli dUTPase.
Data set [2] is described as follows: Potentiation of antiproliferative activity of FdUrd against human HeLaS3 cells assessed as compound concentration causing 50% reduction in 1 uM FdUrd T/C value after 24 hrs by crystal violet assay. To be noted: for pEC50: Homo sapiens, HeLa S3, 24 h, read-out: EC50; for EC50: hela s3. The format is functional, cell-based, HeLa S3. A digest of the protocol:
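HeLa S3 cells seeded at 1500 cells/well and pre-incubated 24 h. Compound (1–100 μM) or DMSO added together with FdUrd (1 μM) for 24 h. Thymidine (30 μM) then added for a further 48 h. Crystal violet read-out at OD540. EC50 is the concentration that halves the FdUrd T/C (%), taken from the curve. Mean of three independent assays ± SD.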

Data set [3] is described as follows: Antiproliferative activity against human HeLaS3 cells at 30 uM after 72 hrs by crystal violet assay. The format is functional, HeLa S3. In short, it runs like this: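 HeLa S3 cells grown in RPMI1640 with 10% FBS, seeded at 1500 cells/well and left 24 h at 37 °C, 5% CO2. Compound (1–100 μM) or DMSO vehicle added, then 72 h incubation. Growth read by crystal violet staining, OD540. […] Average of three independent assays.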

Data set [4] addresses T1, Deoxyuridine 5'-triphosphate nucleotidohydrolase, mitochondrial (Homo sapiens, UniProt P33316).
T1 sequence (P33316 whole entry): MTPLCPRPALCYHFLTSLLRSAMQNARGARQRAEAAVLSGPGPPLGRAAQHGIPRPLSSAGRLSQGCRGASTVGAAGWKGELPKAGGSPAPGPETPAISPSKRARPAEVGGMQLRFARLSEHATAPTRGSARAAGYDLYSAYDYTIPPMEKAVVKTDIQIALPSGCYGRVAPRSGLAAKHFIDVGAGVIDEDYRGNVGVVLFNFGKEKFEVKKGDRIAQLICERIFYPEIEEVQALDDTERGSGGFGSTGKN
The data set can be described thus: Inhibition of human dUTPase assessed as production of [5-3H]dUMP from [5-3H]dUTP after 15 mins measured by HPLC analysis.

Data set [5] is described as follows: Half life in Balb/c-A mouse at 50 mg/kg, po in a solution containing 2.5% DMA, 2.5% Tween 80 and 10% cremophor EL. The format is ADME, organism-based. On the set-up: dose 50 mg/kg, route oral. As to conditions: in vivo; call rule not given here. In short, it runs like this: (§1)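 Male Balb/c-A mice aged 6–9 weeks (n = 2), single oral dose; plasma drug levels measured by UPLC.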
Data set [6] deals with MX1. The data set is described as follows: Potentiation of antitumor activity of 5-Fu against human MX1 cells xenografted in Balb/c-A JcL-nu mouse assessed as tumor growth inhibition at 300 mg/kg/day, po for 14 days measured on day 15 relative to control. As to conditions: read-out: GI. The format is functional. A digest of the protocol:
(§2)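 Five-week-old Balb/cA JcL-nu mice given sc MX-1 tumor fragments (~2 mm) by trocar. Treatment for 14 days: 5-FU 15 mg/kg/day by osmotic-pump continuous infusion, and/or oral compound. Vehicle was 2.5% DMA, 2.5% Tween 80, 10% Cremophor, 0.5% HPMC. Tumor size and body weight measured twice weekly. TV = length × width² × 0.5. RTV = TV day 15/day 0. IR = (1 − treated/control mean RTV) × 100.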

Data set [7] can be described thus: Tmax in Balb/c-A mouse at 50 mg/kg, po in a solution containing 2.5% DMA, 2.5% Tween 80 and 10% cremophor EL. Format: ADME, organism-based. On the set-up: dose 50 mg/kg, route oral. To be noted: in vivo. In short, it runs like this:
as §1

Data set [8] has as its system MX1. The data set can be described thus: Antitumor activity against human MX1 cells xenografted in Balb/c-A JcL-nu mouse assessed as decrease in tumor volume at 300 mg/kg/day, po for 14 days measured on day 15 relative to control (reference value: 11.4 +/- 3.74). Format: functional. A digest of the protocol:
as §2

Data set [9] has as its system MX1. The data set can be described thus: Antitumor activity against human MX1 cells xenografted in Balb/c-A JcL-nu mouse assessed as tumor growth inhibition at 300 mg/kg/day, po for 14 days measured on day 15 relative to control. Format: functional. To be noted: read-out: GI. A digest of the protocol:
as §2

Data set [10] has as its system MX1. The data set is described as follows: Potentiation of antitumor activity of 5-Fu against human MX1 cells xenografted in Balb/c-A JcL-nu mouse assessed as tumor volume at 300 mg/kg/day, po for 14 days measured on day 15 (reference value: 2048 +/- 693.7 mm3). Format: functional. A digest of the protocol: as §2
For data set [11], the system named is MX1. The data set can be described thus: Potentiation of antitumor activity of 5-Fu against human MX1 cells xenografted in Balb/c-A JcL-nu mouse assessed as decrease in tumor volume at 300 mg/kg/day, po for 14 days measured on day 15 relative to control (reference value: 11.4 +/- 3.74). The format is functional. In short, it runs like this:
as §2

The next data set relates to Mus musculus. The data set is described as follows: Toxicity in Balb/c-A JcL-nu mouse bearing human MX1 cells assessed as decrease in body weight at 300 mg/kg/day, po administered for 15 days and co-treated with 5-Fu. The format is organism-based. On the set-up: route oral. To be noted: in vivo, 336 h, in the assay text read “for 14 days” for “for 15 days”. In short, it runs like this: as §2

The nature of data set [12]: AUCt in Balb/c-A mouse at 50 mg/kg, po in a solution containing 2.5% DMA, 2.5% Tween 80 and 10% cremophor EL. To be noted: plasma. The format is ADME, organism-based. On the set-up: dose 50 mg/kg, route oral. A digest of the protocol:
as §1

Data set [13] relates to MX1. The data set is described as follows: Antitumor activity against human MX1 cells xenografted in Balb/c-A JcL-nu mouse assessed as tumor volume at 300 mg/kg/day, po for 14 days measured on day 15 (reference value: 2048 +/- 693.7 mm3). Format: functional. A digest of the protocol: as §2
Data set [14] can be described thus: Cmax in Balb/c-A mouse at 50 mg/kg, po in a solution containing 2.5% DMA, 2.5% Tween 80 and 10% cremophor EL. As to conditions: in vivo. On the set-up: dose 50 mg/kg, route oral. The format is ADME, organism-based. A digest of the protocol:
as §1

A short description of data set [15]: Antiproliferative activity against human HeLaS3 cells after 72 hrs by crystal violet assay. As to conditions: HeLa S3, 72 h.
Data set [16] deals with MX1. The data set is described as follows: Antitumor activity against human MX1 cells xenografted in Balb/c-A JcL-nu mouse assessed as tumor volume at 15 mg/kg/day by continuous infusion for 14 days measured on day 15 (reference value: 2048 +/- 693.7 mm3). Format: functional. In short, it runs like this:
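Five-week-old Balb/cA JcL-nu mice with MX-1 human breast carcinoma fragments (~2 mm) implanted sc by trocar, tumour maintained by sc serial transplantation. 5-FU given by continuous infusion via osmotic pump for 14 days; vehicle 2.5% DMA, 2.5% Tween 80, 10% Cremophor, 0.5% HPMC. Tumour size measured twice weekly; TV = length × width² × 0.5, read on day 15.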

Data set [17] has as its system MX1. The data set is described as follows: Antitumor activity against human MX1 cells xenografted in Balb/c-A JcL-nu mouse assessed as tumor volume at 15 mg/kg/day by continuous infusion for 14 days measured on day 15 relative to control (reference value: 11.4 +/- 3.74). The format is functional.
Data set [18] has as its system MX1. The data set can be described thus: Antitumor activity against human MX1 cells xenografted in Balb/c-A JcL-nu mouse assessed as tumor growth inhibition at 15 mg/kg/day by continuous infusion for 14 days measured on day 15 relative to control. The format is functional. To be noted: read-out: GI.

`O=c1ccn([C@H]2C[C@H](O)[C@@H](COP(=O)(O)NP(=O)(O)OP(=O)(O)O)O2)c(=O)[nH]1` gave a pKi in data set [1] of 5.30.

Turning to `CC(C)(CCCOCn1ccc(=O)[nH]c1=O)NS(=O)(=O)c1ccccc1`, in data set [2], the pEC50 was 5.29 and the EC50 entry was “Dose-dependent effect”. This molecule registered a T/C in data set [3] of 96%.

Take `O=c1ccn([C@H]2C[C@H](O)[C@@H](COP(=O)(O)CP(=O)(O)OP(=O)(O)OCc3ccccc3)O2)c(=O)[nH]1`: in [1], the pKi was 6.52.

In the case of `O=c1ccn(COCCOS(=O)(=O)NS(=O)(=O)c2ccccc2)c(=O)[nH]1`, the pIC50 in [4] is 5.51. The EC50 result in data set [2] is given as “Not Active”.

Turning to `COc1cc(C)ccc1S(=O)(=O)NC(C)(C)CCCOCn1ccc(=O)[nH]c1=O`, the pIC50 in [4] was 4.71. The pEC50 in data set [2] was 4.85.

As to `COc1cccc(S(=O)(=O)NC(C)(C)CCCOCn2ccc(=O)[nH]c2=O)c1`, the pIC50 in [4] is 5.92. Besides, in data set [2], the pEC50 is 5.96.

As for `COc1ccc(S(=O)(=O)NC(C)(C)CCCOCn2ccc(=O)[nH]c2=O)cc1`, the pIC50 in [4] was 4.74. Moreover, the negative logarithm of the EC50 (pEC50) in [2] was 4.83.

Consider `CC(C)(CCCOCn1ccc(=O)[nH]c1=O)NS(=O)(=O)c1ccccc1Cl`, for which, in [4], the pIC50 was 5.03. The pEC50 in [2] was 5.10.

Regarding `CC(C)(CCCOCn1ccc(=O)[nH]c1=O)NS(=O)(=O)c1cccc(Cl)c1`, the pIC50 in [4] is 5.35. Moreover, the pEC50 in data set [2] was 5.40.

Take `CC(C)(CCCOCn1ccc(=O)[nH]c1=O)NS(=O)(=O)c1ccc(Cl)cc1`: in data set [4], the pIC50 is 5.24. Further, the pEC50 in [2] is 5.30.

On to `CC(C)(CCCOCn1ccc(=O)[nH]c1=O)NS(=O)(=O)c1cccc(OCC2CC2)c1`, for which the pIC50 in data set [4] is 7.46. In addition, the negative-log EC50 (pEC50) in [2] was 6.74.

With `CC(C)(NS(=O)(=O)CCCOCn1ccc(=O)[nH]c1=O)c1cccc(OCC2CC2)c1`, the pIC50 in [4] was 6.47. Also, the pEC50 in data set [2] is 6.35.

For the molecule `C[C@@H](NS(=O)(=O)CCCOCn1ccc(=O)[nH]c1=O)c1cccc(OCC2CC2)c1`, the pIC50 in data set [4] was 7.40. Besides, in data set [2], the pEC50 was 7.18.

Turning to `C[C@H](NS(=O)(=O)CCCOCn1ccc(=O)[nH]c1=O)c1cccc(OCC2CC2)c1`, the pIC50 in [4] is 5.60. Moreover, the pEC50 in data set [2] is 5.38.

For the molecule `C[C@@H](NS(=O)(=O)CCCOCn1ccc(=O)[nH]c1=O)c1ccc(F)c(OCC2CC2)c1`, the half-life in [5] was 84 min. In addition, the inhibition in vivo at 300 mg/kg/day was 83% in the data set on MX1 [6] and -30.9% in the data set with MX1 [9]. Also, the Tmax in data set [7] was found to be 30 min. Besides, the Ratio in the data set on MX1 [8] came out at 14.9; in the data set on MX1 [11], 1.94. In addition, the Activity with MX1 [10] is reported as 299.7 mm3; in the data set on Mus musculus, “Non-toxic”; in the data set on MX1 [13], 2698 mm3. Further, the pIC50 in data set [4] is 7.68; in data set [15] it was 4.55. In [12], the AUC(0-t) is 24.9 µM·h. Further, the pEC50 in data set [2] was 7.12. The molecule also yielded a peak concentration (Cmax) in data set [14] of 15.1 µM.

In the case of `CC(C)(C)[Si](C)(C)OCCOCn1ccc(=O)[nH]c1=O`, the negative logarithm of the IC50 (pIC50) in data set [4] is 4.00.

`O=c1ccn(COCCOC(c2ccccc2)(c2ccccc2)c2ccccc2)c(=O)[nH]1`: the pIC50 in [4] was under 4.00.

On to `CC(NS(=O)(=O)CCCOCn1ccc(=O)[nH]c1=O)c1cccc(OCC2CC2)c1` (racemic), for which, in [4], the pIC50 was 7.21. Also, the pEC50 in [2] is 6.85.

As to `O=c1[nH]cc(F)c(=O)[nH]1` [FLUOROURACIL], the Activity in the data set on MX1 [16] amounted to 1645 mm3. The Ratio with MX1 [17] turned out to be 9.13. The inhibition in vivo at 15 mg/kg/day in the data set on MX1 [18] was found to be 20%.
